Data published in ChEMBL document CHEMBL1140488, “Influence of 6 or 8-substitution on the antiviral activity of 3-phenethylthiomethylimidazo[1,2-a]pyridine against human cytomegalovirus (HCMV) and varicella-zoster virus (VZV)” (Bioorg Med Chem, 2007).
In brackets after ≈: the same amount, converted by molar mass.

Tests used:
Human alphaherpesvirus 3 [1] = assay: Antiviral activity against TK+ VZV OKA in HEL cells assessed as reduction of virus plaque formation; assay type: functional, organism-based; conditions: Human alphaherpesvirus 3, OKA
Human alphaherpesvirus 3 [2] = assay: Antiviral activity against TK- VZV 07/1 in HEL cells assessed as reduction of virus plaque formation; assay type: functional, organism-based; conditions: Human alphaherpesvirus 3, 07/1, HEL
Human betaherpesvirus 5 [3] = assay: Antiviral activity against HCMV AD169 in HEL cells assessed as reduction of virus plaque formation after 5 days; assay type: functional, organism-based; conditions: Human betaherpesvirus 5, AD169, HEL, 120 h
Method in brief: (§1)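 Confluent human embryonic lung (HEL) cell monolayers in microtiter plates were inoculated with 100 PFU of HCMV (AD169 or Davis) and left 2 h for adsorption. Residual virus was then removed and compound was added at varying concentrations. Viral cytopathicity was read once it reached completion in untreated infected controls. EC50 is the concentration inhibiting cytopathicity by 50%.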

Human betaherpesvirus 5 [4] = assay: Antiviral activity against HCMV Davis in HEL cells assessed as reduction of virus plaque formation after 5 days; assay type: functional, organism-based; conditions: Human betaherpesvirus 5, Davis, 120 h
Method in brief: as §1, with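 “controls.” for “controls. EC50 is the concentration inhibiting cytopathicity by 50%.”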

[5] = Cytotoxicity against HEL cells assessed as alteration in cell morphology after 3 days; assay type: cell-based; conditions: human
Method in brief: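 HEL cell cultures exposed to compound were inspected by microscope for altered morphology. MCC is the minimum concentration causing a microscopically detectable alteration of cell morphology.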

[6] = Cytotoxicity against HEL cells assessed as reduction of cell growth after 3 days; assay type: cell-based; conditions: human
Method in brief: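 HEL cell suspensions were added to wells holding serial concentrations of compound and incubated 3 days at 37 °C in humidified CO2. Viable cells were then counted with a Coulter Counter. CC50 is the concentration reducing viable cell number by 50%.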

| Structure (SMILES) | EC50 (Human alphaherpesvirus 3 [1]) | EC50 (Human alphaherpesvirus 3 [2]) | EC50 (Human betaherpesvirus 5 [3]) | EC50 (Human betaherpesvirus 5 [4]) | MCC at 72 h [5] | CC50 at 72 h [6] |
| --- | --- | --- | --- | --- | --- | --- |
| COc1cccc(-c2cc(C)c3ncc(CSCCc4ccccc4)n3c2)c1 | > 4 µg/mL | > 4 µg/mL | 2.2 µg/mL (≈ 5.66 µM) | 2.5 µg/mL (≈ 6.43 µM) | 20 µg/mL | 36 µg/mL (≈ 92.7 µM) |
| COc1cccc(-c2cc(C)cn3c(CSCCc4ccccc4)cnc23)c1 | 8.3 µg/mL (≈ 21.4 µM) | 10.3 µg/mL (≈ 26.5 µM) | 10.9 µg/mL (≈ 28.1 µM) | 10.9 µg/mL (≈ 28.1 µM) | 100 µg/mL | > 50 µg/mL |
| Cc1cc(-c2cccc([N+](=O)[O-])c2)cn2c(CSCCc3ccccc3)cnc12 | 5.6 µg/mL (≈ 13.9 µM) | 8.3 µg/mL (≈ 20.6 µM) | 7.6 µg/mL (≈ 18.8 µM) | 4 µg/mL (≈ 9.91 µM) | ≥ 100 µg/mL | 43 µg/mL (≈ 107 µM) |
| Cc1cc(-c2cccc([N+](=O)[O-])c2)c2ncc(CSCCc3ccccc3)n2c1 | > 20 µg/mL | > 20 µg/mL | > 100 µg/mL | > 100 µg/mL | 100 µg/mL | 47 µg/mL (≈ 116 µM) |
| Cc1cc(-c2cccc(F)c2)c2ncc(CSCCc3ccccc3)n2c1 | > 4 µg/mL | > 4 µg/mL | 2.2 µg/mL (≈ 5.84 µM) | 2.2 µg/mL (≈ 5.84 µM) | 20 µg/mL | 35 µg/mL (≈ 93 µM) |
| c1ccc(CCSCc2cnc3ccc(-c4ccccc4)cn23)cc1 | 0.74 µg/mL (≈ 2.15 µM) | > 0.8 µg/mL | > 0.8 µg/mL | > 0.8 µg/mL | 4 µg/mL | 9.9 µg/mL (≈ 28.7 µM) |
| Cc1cc(-c2ccccc2)c2ncc(CSCCc3ccccc3)n2c1 | > 4 µg/mL | > 4 µg/mL | > 4 µg/mL | > 4 µg/mL | 20 µg/mL | 33 µg/mL (≈ 92 µM) |
| Cc1cc(-c2cccs2)cn2c(CSCCc3ccccc3)cnc12 | 4 µg/mL (≈ 11 µM) | > 4 µg/mL | 2.2 µg/mL (≈ 6.04 µM) | 2.2 µg/mL (≈ 6.04 µM) | 20 µg/mL | 32 µg/mL (≈ 87.8 µM) |
| Cc1cc(-c2cccs2)c2ncc(CSCCc3ccccc3)n2c1 | 7.8 µg/mL (≈ 21.4 µM) | 4 µg/mL (≈ 11 µM) | 2.5 µg/mL (≈ 6.86 µM) | 2.2 µg/mL (≈ 6.04 µM) | 100 µg/mL | > 50 µg/mL |
| Cc1cc(Br)cn2c(CSCCc3ccccc3)cnc12 | 0.48 µg/mL (≈ 1.33 µM) | 1.1 µg/mL (≈ 3.04 µM) | 0.32 µg/mL (≈ 0.886 µM) | 0.13 µg/mL (≈ 0.36 µM) | ≥ 2 µg/mL | 28 µg/mL (≈ 77.5 µM) |
| Cc1cc(-c2ccsc2)c2ncc(CSCCc3ccccc3)n2c1 | 8.9 µg/mL (≈ 24.4 µM) | 8.6 µg/mL (≈ 23.6 µM) | 2.5 µg/mL (≈ 6.86 µM) | 2.5 µg/mL (≈ 6.86 µM) | 100 µg/mL | > 50 µg/mL |
| Cc1cc(I)c2ncc(CSCCc3ccccc3)n2c1 | 2.6 µg/mL (≈ 6.37 µM) | 2.6 µg/mL (≈ 6.37 µM) | > 0.8 µg/mL | 1.8 µg/mL (≈ 4.41 µM) | ≥ 4 µg/mL | > 50 µg/mL |
| COc1ccc(-c2cc(C)cn3c(CSCCc4ccccc4)cnc23)cc1 | 2 µg/mL (≈ 5.15 µM) | 3.1 µg/mL (≈ 7.98 µM) | 2.2 µg/mL (≈ 5.66 µM) | 2.2 µg/mL (≈ 5.66 µM) | 20 µg/mL | 19.6 µg/mL (≈ 50.4 µM) |
| Cc1cc(I)cn2c(CSCCc3ccccc3)cnc12 | 0.68 µg/mL (≈ 1.67 µM) | 0.43 µg/mL (≈ 1.05 µM) | > 0.16 µg/mL | 0.12 µg/mL (≈ 0.294 µM) | ≥ 0.8 µg/mL | > 50 µg/mL |
| Cc1cc(-c2cccc(O)c2)c2ncc(CSCCc3ccccc3)n2c1 | 1.6 µg/mL (≈ 4.27 µM) | 2.9 µg/mL (≈ 7.74 µM) | > 4 µg/mL | > 4 µg/mL | 20 µg/mL | 11.4 µg/mL (≈ 30.4 µM) |
| Nc1nc2c(ncn2COCCO)c(=O)[nH]1 [ACYCLOVIR] |  |  |  |  | > 400 µg/mL | > 200 µg/mL |
| O=c1[nH]c(=O)n([C@H]2C[C@H](O)[C@@H](CO)O2)cc1/C=C/Br [BRIVUDINE] | 0.0038 µg/mL (≈ 0.0114 µM) | 362 µg/mL (≈ 1090 µM) |  |  | > 400 µg/mL |  |
| Nc1ccn(C[C@@H](CO)OCP(=O)(O)O)c(=O)n1.O.O [CIDOFOVIR] |  |  | 0.1 µg/mL | 0.12 µg/mL | ≥ 100 µg/mL | 47 µg/mL |
| Nc1nc2c(ncn2COC(CO)CO)c(=O)[nH]1 [GANCICLOVIR] |  |  | 0.51 µg/mL (≈ 2 µM) |  | 100 µg/mL | 146 µg/mL (≈ 572 µM) |

Further lines, with some results ahead:

| EC50 (Human alphaherpesvirus 3 [1]) | EC50 (Human alphaherpesvirus 3 [2]) | EC50 (Human betaherpesvirus 5 [3]) | EC50 (Human betaherpesvirus 5 [4]) | Structure (SMILES) | MCC at 72 h [5] | CC50 at 72 h [6] |
| --- | --- | --- | --- | --- | --- | --- |
| > 20 µg/mL | > 20 µg/mL | > 100 µg/mL | > 100 µg/mL | Cc1cc(-c2ccccc2O)cn2c(CSCCc3ccccc3)cnc12 | 100 µg/mL | > 50 µg/mL |
| 2.4 µg/mL (≈ 6.41 µM) | 3.7 µg/mL (≈ 9.88 µM) | 2.2 µg/mL (≈ 5.87 µM) | 2.2 µg/mL (≈ 5.87 µM) | Cc1cc(-c2cccc(O)c2)cn2c(CSCCc3ccccc3)cnc12 | 20 µg/mL | 50 µg/mL (≈ 134 µM) |
| > 20 µg/mL | > 100 µg/mL | > 100 µg/mL | > 100 µg/mL | Cc1cc(-c2ccc(O)cc2)cn2c(CSCCc3ccccc3)cnc12 | ≥ 100 µg/mL | > 50 µg/mL |
| 2.2 µg/mL (≈ 5.74 µM) | 2 µg/mL (≈ 5.21 µM) | 1.8 µg/mL (≈ 4.69 µM) | 2.5 µg/mL (≈ 6.52 µM) | Cc1cc(-c2ccc(C#N)cc2)cn2c(CSCCc3ccccc3)cnc12 | ≥ 20 µg/mL | 10.6 µg/mL (≈ 27.6 µM) |
| 1.7 µg/mL (≈ 4.66 µM) | 1.8 µg/mL (≈ 4.94 µM) | > 0.8 µg/mL | 1.8 µg/mL (≈ 4.94 µM) | Cc1cc(-c2ccsc2)cn2c(CSCCc3ccccc3)cnc12 | ≥ 4 µg/mL | > 50 µg/mL |
| 3.6 µg/mL (≈ 10 µM) | > 4 µg/mL | 2 µg/mL (≈ 5.58 µM) | 2.2 µg/mL (≈ 6.14 µM) | Cc1cc(-c2ccccc2)cn2c(CSCCc3ccccc3)cnc12 | 20 µg/mL | 31 µg/mL (≈ 86.5 µM) |
| > 100 µg/mL | 81 µg/mL (≈ 211 µM) | 2.2 µg/mL (≈ 5.74 µM) | 2.5 µg/mL (≈ 6.52 µM) | Cc1cc(-c2cccc(C#N)c2)cn2c(CSCCc3ccccc3)cnc12 | > 100 µg/mL | > 50 µg/mL |
| 1.7 µg/mL (≈ 4.54 µM) | 2.7 µg/mL (≈ 7.21 µM) | 2.2 µg/mL (≈ 5.87 µM) | 2.2 µg/mL (≈ 5.87 µM) | Cc1cc(-c2ccc(O)cc2)c2ncc(CSCCc3ccccc3)n2c1 | 20 µg/mL | 13.7 µg/mL (≈ 36.6 µM) |
| 2.4 µg/mL (≈ 6.18 µM) | > 4 µg/mL | 3.1 µg/mL (≈ 7.98 µM) | 2.2 µg/mL (≈ 5.66 µM) | COc1ccc(-c2cc(C)c3ncc(CSCCc4ccccc4)n3c2)cc1 | 20 µg/mL | 25.8 µg/mL (≈ 66.4 µM) |
